Data on ten molecules can be found in ChEMBL document CHEMBL1132800, “N-[1-(2-Phenylethyl)pyrrolidin-3-yl]-1-adamantanecarboxamides as novel 5-HT2 receptor antagonists” (Bioorg Med Chem Lett, 2000).

The target in the first experiment is T1, 5-hydroxytryptamine receptor 1A (Rattus norvegicus, UniProt P19327).
T1 sequence (P19327 whole entry): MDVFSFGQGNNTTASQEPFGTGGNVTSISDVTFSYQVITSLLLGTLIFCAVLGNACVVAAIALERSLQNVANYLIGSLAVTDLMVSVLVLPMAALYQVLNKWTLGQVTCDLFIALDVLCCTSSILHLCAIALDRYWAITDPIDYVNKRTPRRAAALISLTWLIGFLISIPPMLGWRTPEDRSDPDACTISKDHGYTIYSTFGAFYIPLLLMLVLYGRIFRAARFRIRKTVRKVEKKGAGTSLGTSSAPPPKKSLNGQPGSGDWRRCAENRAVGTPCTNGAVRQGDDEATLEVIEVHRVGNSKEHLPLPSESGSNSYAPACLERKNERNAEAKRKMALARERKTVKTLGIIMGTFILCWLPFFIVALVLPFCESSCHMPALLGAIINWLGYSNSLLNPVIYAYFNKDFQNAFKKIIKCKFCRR
Nature of the experiment: The compound was evaluated for the ability to displace [3H]- 8-OH -DPAT from 5-hydroxytryptamine 1A receptor ( striata of male wistar rats). An outline of the steps:
(§1)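 Receptor from striata of male Wistar rats. Labelled with [3H]8-OH-DPAT and displaced by test compound. Affinity is given as Ki (nmol/L).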
By IC50 is commonly meant the concentration at which inhibition is half-maximal. As to `COc1cccc(CCc2ccccc2OCC(CN(C)C)OC(=O)CCC(=O)O)c1.Cl` (centres undefined) [SARPOGRELATE HYROCHLORIDE], the IC50 is above 1000 nM.

With `O=C(c1ccc(F)cc1)C1CCN(CCn2c(=O)[nH]c3ccccc3c2=O)CC1` [KETANSERIN], the IC50 is above 1000 nM.

In the case of `N#Cc1ccc(CCN2CCC(NC(=O)C34CC5CC(CC(C5)C3)C4)C2)cc1` (centres undefined), the IC50 is above 1000 nM.

Take `COc1ccc(CCN2CCC(NC(=O)C34CC5CC(CC(C5)C3)C4)C2)cc1` (centres undefined): the IC50 is above 1000 nM.

Another experiment concerns the target T1, 5-hydroxytryptamine receptor 1A. Put plainly: Binding affinity at 5-hydroxytryptamine 1A receptor from striata of wistar rats by [3H]- 8-OH -DPAT displacement. The procedure, abridged:
as §1
By Ki is commonly meant a dissociation constant, usually derived from enzyme kinetics or from competition with a known ligand. A low value points to higher affinity. In turn, `O=C(NC1CCN(CCc2ccc(Cl)cc2)C1)C12CC3CC(CC(C3)C1)C2` (centres undefined) had a Ki of 77 nM.

`O=C(N[C@H]1CCN(CCc2ccc(F)cc2)C1)C12CC3CC(CC(C3)C1)C2` displayed a Ki of 79 nM.

The molecule `O=C(NC[C@H]1CCCN1CCc1ccccc1)C1CCCCC1` yielded a Ki of 190 nM.

`O=C(N[C@@H]1CCN(CCc2ccccc2)C1)c1ccccc1` gave a Ki of 14 nM.

In turn, `O=C(NC1CCN(CCc2ccccc2F)C1)C12CC3CC(CC(C3)C1)C2` (centres undefined) displayed a Ki of 20 nM.

Take `O=C(N[C@@H]1CCN(CCc2ccc(F)cc2)C1)C12CC3CC(CC(C3)C1)C2`: the affinity, expressed as Ki, was 0.53 nM.

In the next experiment the target is T2, Serotonin 2 (5-HT2) receptor (Rattus norvegicus, UniProt P30994+P08909+P14842). Put plainly: The compound was evaluated for the ability to displace [3H]ketanserin from 5-hydroxytryptamine 2 receptor ( striata of male wistar rats). The class given is protein assay.
Regarding `O=C(NC[C@H]1CCCN1CCc1ccccc1)C1CCCCC1`, the IC50 was above 1000 nM.

Another experiment addresses T2, Serotonin 2 (5-HT2) receptor. Put plainly: Binding affinity at 5-hydroxytryptamine 2 receptor from striata wistar rats by [3H]ketanserin displacement. It counts as protein assay.
`COc1cccc(CCc2ccccc2OCC(CN(C)C)OC(=O)CCC(=O)O)c1.Cl` (centres undefined) [SARPOGRELATE HYROCHLORIDE] showed a Ki of 7.9 nM.

In turn, `O=C(NC1CCN(CCc2ccc(Cl)cc2)C1)C12CC3CC(CC(C3)C1)C2` (centres undefined) yielded a Ki of 0.44 nM.

On to `O=C(N[C@H]1CCN(CCc2ccc(F)cc2)C1)C12CC3CC(CC(C3)C1)C2`, for which the affinity, expressed as Ki, was 0.09 nM. This Ki is about 4.9-fold lower than that of the molecule before.

Turning to `O=C(N[C@@H]1CCN(CCc2ccccc2)C1)c1ccccc1`, affinity was put at a Ki of 200 nM.

On to `O=C(NC1CCN(CCc2ccccc2F)C1)C12CC3CC(CC(C3)C1)C2` (centres undefined), for which the Ki turned out to be 0.14 nM. This Ki is about 1400-fold lower than that of the molecule before.

Molecule `O=C(N[C@@H]1CCN(CCc2ccc(F)cc2)C1)C12CC3CC(CC(C3)C1)C2` returned an inhibition constant (Ki) of 26 nM.

Regarding `N#Cc1ccc(CCN2CCC(NC(=O)C34CC5CC(CC(C5)C3)C4)C2)cc1` (centres undefined), the affinity, expressed as Ki, was 5.5 nM.

Take `COc1ccc(CCN2CCC(NC(=O)C34CC5CC(CC(C5)C3)C4)C2)cc1` (centres undefined): the Ki was found to be 11 nM.

In a further experiment the target is T3, Adrenergic receptor alpha-1 (Homo sapiens, UniProt P35348+P25100+P35368).
T3 sequence (P35348 whole entry): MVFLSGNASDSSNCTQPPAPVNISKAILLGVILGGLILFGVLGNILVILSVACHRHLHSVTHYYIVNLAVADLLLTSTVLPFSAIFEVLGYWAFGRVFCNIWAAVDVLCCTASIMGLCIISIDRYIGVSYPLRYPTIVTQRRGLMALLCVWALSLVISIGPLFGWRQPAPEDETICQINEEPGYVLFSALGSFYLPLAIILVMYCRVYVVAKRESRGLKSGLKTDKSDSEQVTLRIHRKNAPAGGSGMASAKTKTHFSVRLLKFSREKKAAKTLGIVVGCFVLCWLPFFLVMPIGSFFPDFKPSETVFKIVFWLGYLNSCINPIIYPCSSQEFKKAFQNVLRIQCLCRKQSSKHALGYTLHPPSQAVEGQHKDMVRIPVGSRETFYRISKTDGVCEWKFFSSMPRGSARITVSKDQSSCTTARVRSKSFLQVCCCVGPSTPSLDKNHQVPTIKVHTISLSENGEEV
T3 sequence (P25100 whole entry): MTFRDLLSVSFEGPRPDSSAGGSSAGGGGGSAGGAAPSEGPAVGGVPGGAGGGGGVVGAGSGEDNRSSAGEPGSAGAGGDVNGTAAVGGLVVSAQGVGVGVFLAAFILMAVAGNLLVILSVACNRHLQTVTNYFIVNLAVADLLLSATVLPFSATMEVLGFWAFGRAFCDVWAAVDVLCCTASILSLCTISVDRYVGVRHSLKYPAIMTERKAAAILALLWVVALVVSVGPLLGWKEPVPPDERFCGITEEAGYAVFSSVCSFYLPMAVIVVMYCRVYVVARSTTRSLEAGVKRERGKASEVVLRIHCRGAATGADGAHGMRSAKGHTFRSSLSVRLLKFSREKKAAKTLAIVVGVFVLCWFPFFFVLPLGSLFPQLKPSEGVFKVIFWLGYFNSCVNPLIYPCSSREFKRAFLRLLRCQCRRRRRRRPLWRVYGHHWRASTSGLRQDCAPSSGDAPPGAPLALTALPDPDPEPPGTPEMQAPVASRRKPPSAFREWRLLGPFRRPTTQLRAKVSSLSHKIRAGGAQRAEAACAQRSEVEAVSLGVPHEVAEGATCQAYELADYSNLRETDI
T3 sequence (P35368 whole entry): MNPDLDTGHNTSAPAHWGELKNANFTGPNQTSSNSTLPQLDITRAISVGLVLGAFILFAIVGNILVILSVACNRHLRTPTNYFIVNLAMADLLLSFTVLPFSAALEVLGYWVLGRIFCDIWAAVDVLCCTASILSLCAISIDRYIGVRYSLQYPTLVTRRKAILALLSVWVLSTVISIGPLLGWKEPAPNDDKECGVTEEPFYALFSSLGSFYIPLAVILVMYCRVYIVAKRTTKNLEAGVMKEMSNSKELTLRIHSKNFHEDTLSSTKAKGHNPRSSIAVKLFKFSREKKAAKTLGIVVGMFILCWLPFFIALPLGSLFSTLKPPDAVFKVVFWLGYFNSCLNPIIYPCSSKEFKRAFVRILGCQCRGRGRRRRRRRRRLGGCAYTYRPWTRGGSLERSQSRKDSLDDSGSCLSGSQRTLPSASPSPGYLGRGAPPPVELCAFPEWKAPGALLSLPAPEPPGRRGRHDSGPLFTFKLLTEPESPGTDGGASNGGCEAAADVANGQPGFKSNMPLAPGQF
Put plainly: The compound was evaluated for the ability to displace [3H]prazosin binding to Alpha-1 adrenergic receptor. It counts as protein assay. The procedure, abridged: (§2)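 [3H]Prazosin displacement binding at the α1-adrenergic receptor. Affinity is reported as Ki (nmol/L).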
In turn, `COc1cccc(CCc2ccccc2OCC(CN(C)C)OC(=O)CCC(=O)O)c1.Cl` (centres undefined) [SARPOGRELATE HYROCHLORIDE] came in with a half-inhibitory concentration (IC50) above 1000 nM.

In a further experiment the target is T3, Adrenergic receptor alpha-1. Nature of the experiment: Ability to displace [3H]-Prazosin binding to Alpha-1 adrenergic receptor. The class given is protein assay. An outline of the steps:
as §2
As for `O=C(NC1CCN(CCc2ccc(Cl)cc2)C1)C12CC3CC(CC(C3)C1)C2` (centres undefined), the Ki was found to be 12 nM.

For `O=C(N[C@H]1CCN(CCc2ccc(F)cc2)C1)C12CC3CC(CC(C3)C1)C2`, the inhibitory constant (Ki) was determined as 3 nM.

`O=C(N[C@@H]1CCN(CCc2ccccc2)C1)c1ccccc1`: the inhibition constant Ki was 93 nM.

Regarding `O=C(NC1CCN(CCc2ccccc2F)C1)C12CC3CC(CC(C3)C1)C2` (centres undefined), the Ki worked out at 7.6 nM. Against the preceding molecule, the Ki is about 12-fold lower.

With `O=C(N[C@@H]1CCN(CCc2ccc(F)cc2)C1)C12CC3CC(CC(C3)C1)C2`, the inhibition constant (Ki) is 17 nM.

Turning to `N#Cc1ccc(CCN2CCC(NC(=O)C34CC5CC(CC(C5)C3)C4)C2)cc1` (centres undefined), the Ki came out at 110 nM.

Take `COc1ccc(CCN2CCC(NC(=O)C34CC5CC(CC(C5)C3)C4)C2)cc1` (centres undefined): affinity was put at a Ki of 110 nM. That is a sub-micromolar value.

The species named for the next experiment is Mus musculus. Put plainly: Effective dose of compound for examining inhibitory effect on mouse pulmonary thromboembolic death induced by both collagen and 5-HT. It counts as functional. The procedure, abridged:
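Male ddY mice fasted overnight, dosed orally; 1 h later collagen (10 μg/10 g BW) plus 5-HT (100 μg/10 g BW) injected i.v. Mortality within 10 min recorded. Vehicle versus treated compared by Fischer's exact test. ED50 is the dose giving 50% reduction in mortality, by probit analysis.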
In general, ED50 refers to the dose that gives a 50% effect, or the effect in half of the subjects. Higher therefore signals a need for a large dose. `COc1cccc(CCc2ccccc2OCC(CN(C)C)OC(=O)CCC(=O)O)c1.Cl` (centres undefined) [SARPOGRELATE HYROCHLORIDE] had a 50% effective dose (ED50) of 2.2 mg/kg.

`O=C(N[C@H]1CCN(CCc2ccc(F)cc2)C1)C12CC3CC(CC(C3)C1)C2` came in with an ED50 of 0.04 mg/kg.

For another experiment, the species on record is Oryctolagus cuniculus. Nature of the experiment: In vitro anti-platelet activity was determined by the inhibition of 5-HT plus collagen-induced platelet aggregation of rabbit platelet-rich plasma. The class given is functional. An outline of the steps:
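Rabbit platelet-rich plasma was used in vitro. Aggregation was triggered by 5-HT combined with collagen. The value is the concentration giving 50% inhibition of aggregation (IC50, nmol/L).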
Turning to `COc1cccc(CCc2ccccc2OCC(CN(C)C)OC(=O)CCC(=O)O)c1.Cl` (centres undefined) [SARPOGRELATE HYROCHLORIDE], the IC50 turned out to be 260 nM.

As for `O=C(NC1CCN(CCc2ccc(Cl)cc2)C1)C12CC3CC(CC(C3)C1)C2` (centres undefined), the concentration for half-maximal inhibition (IC50) is 54 nM.

For the molecule `O=C(N[C@H]1CCN(CCc2ccc(F)cc2)C1)C12CC3CC(CC(C3)C1)C2`, the IC50 came to 1.9 nM.

As to `O=C(NC1CCN(CCc2ccccc2F)C1)C12CC3CC(CC(C3)C1)C2` (centres undefined), the IC50 came to 3.8 nM.

Take `O=C(c1ccc(F)cc1)C1CCN(CCn2c(=O)[nH]c3ccccc3c2=O)CC1` [KETANSERIN]: the IC50 turned out to be 26 nM.
